Reference: ChEMBL document CHEMBL1146100, “Refinement of the benzodiazepine receptor site topology by structure-activity relationships of new N-(heteroarylmethyl)indol-3-ylglyoxylamides” (J Med Chem, 2006)

What follows are molecules tested against GABA-A receptor; anion channel (assay: Displacement of [3H]flumazenil from GABA-A receptor in bovine brain membranes).
Format: cell membranes, Bos taurus
`O=C(NCc1ccsc1)C(=O)c1c[nH]c2ccc([N+](=O)[O-])cc12` was tested, and the Ki was 0.148 µM.
Molecule `O=C(NCc1ccc[nH]1)C(=O)c1c[nH]c2ccc([N+](=O)[O-])cc12` has a Ki of 0.033 µM.
Work on `O=C(NCc1cc2ccccc2[nH]1)C(=O)c1c[nH]c2ccccc12` yielded a Ki of 1.13 µM.
`O=C(NCc1ccco1)C(=O)c1c[nH]c2ccccc12` was tested, and the Ki was 0.324 µM.
Work on `Cc1ccc(CNC(=O)C(=O)c2c[nH]c3ccc([N+](=O)[O-])cc23)o1` yielded a Ki of 0.0156 µM.
In the case of `O=C(NCc1cccnc1)C(=O)c1c[nH]c2ccccc12`, the Ki is reported as 0.105 µM.
With `O=C(NCc1cccnc1)C(=O)c1c[nH]c2ccc([N+](=O)[O-])cc12` the Ki was 0.483 µM.
With `O=C(NCc1ccsc1)C(=O)c1c[nH]c2ccccc12` the Ki was 0.212 µM.
With `Cn1cccc1CNC(=O)C(=O)c1c[nH]c2ccc([N+](=O)[O-])cc12` the Ki was 0.135 µM.
Work on `Cn1cccc1CNC(=O)C(=O)c1c[nH]c2ccccc12` yielded a Ki of 4.59 µM.
With `O=C(NCc1ccccn1)C(=O)c1c[nH]c2ccc([N+](=O)[O-])cc12` the Ki was 0.439 µM.
`O=C(NCc1ncc[nH]1)C(=O)c1c[nH]c2ccc([N+](=O)[O-])cc12` was tested, and the Ki was greater than 10 µM.
`O=C(NCc1ccoc1)C(=O)c1c[nH]c2ccc([N+](=O)[O-])cc12` showed a Ki of 0.022 µM.
`O=C(NCc1cc[nH]c1)C(=O)c1c[nH]c2ccccc12` showed a Ki of 0.204 µM.
`O=C(NCc1cc2ccccc2[nH]1)C(=O)c1c[nH]c2ccc([N+](=O)[O-])cc12` was tested, and the Ki was greater than 10 µM.
With `O=C(NCc1ccccn1)C(=O)c1c[nH]c2ccccc12` the Ki was 6 µM.
`O=C(NCc1ncc[nH]1)C(=O)c1c[nH]c2ccccc12` gave a Ki of 1.75 µM.
`O=C(NCc1ccc[nH]1)C(=O)c1c[nH]c2ccccc12` was tested, and the Ki was 0.531 µM.
`Cc1ccc(CNC(=O)C(=O)c2c[nH]c3ccccc23)o1` showed a Ki of 0.249 µM.
Work on `O=C(NCc1cccs1)C(=O)c1c[nH]c2ccc([N+](=O)[O-])cc12` yielded a Ki of 0.128 µM.
`O=C(NCc1ccncc1)C(=O)c1c[nH]c2ccc([N+](=O)[O-])cc12` showed a Ki of 0.77 µM.
Work on `O=C(NCc1cc[nH]c1)C(=O)c1c[nH]c2ccc([N+](=O)[O-])cc12` yielded a Ki of 0.021 µM.
For `O=C(NCc1ccncc1)C(=O)c1c[nH]c2ccccc12`, the Ki was 0.426 µM.
Work on `O=C(NCc1ccoc1)C(=O)c1c[nH]c2ccccc12` yielded a Ki of 0.447 µM.
`O=C(NCc1ccco1)C(=O)c1c[nH]c2ccc([N+](=O)[O-])cc12` showed a Ki of 0.0126 µM.
Work on `O=C(NCc1cccs1)C(=O)c1c[nH]c2ccccc12` yielded a Ki of 0.285 µM.

What follows are molecules tested against GABA A receptor alpha-2/beta-2/gamma-2 (Rattus norvegicus) (UniProt P18508+P23576+P63138) (assay: Inhibition of [3H]flumazenil binding to rat GABA-Aalpha2 receptor plus beta-2-gamma-2 at 10 uM in HEK293 cells).
Format: cell-based
`O=C(NCc1cc[nH]c1)C(=O)c1c[nH]c2ccccc12` was tested, and the inhibition was 46%.
With `O=C(NCc1ccc[nH]1)C(=O)c1c[nH]c2ccccc12` the inhibition was 47%.

The molecules below were run against GABA A receptor alpha-5/beta-3/gamma-2 (Rattus norvegicus) (UniProt P18508+P19969+P63079) (assay: Inhibition of [3H]flumazenil binding to rat GABA-Aalpha5 receptor plus beta-3-gamma-2 at 10 uM in HEK293 cells).
Format: cell-based
In the case of `O=C(NCc1ccc[nH]1)C(=O)c1c[nH]c2ccc([N+](=O)[O-])cc12`, the inhibition is reported as 5%.
With `O=C(NCc1ccoc1)C(=O)c1c[nH]c2ccc([N+](=O)[O-])cc12` the inhibition was 9%.
Work on `O=C(NCc1ccco1)C(=O)c1c[nH]c2ccc([N+](=O)[O-])cc12` yielded an inhibition of 28%.

These molecules were tested against GABA-A receptor; alpha-1/beta-2/gamma-2 (Rattus norvegicus, UniProt P18508+P62813+P63138) (assay: Displacement of [3H]flumazenil from rat GABA-Aalpha1 receptor plus beta-2-gamma-2 in HEK293 cells).
Chain of GABA-A receptor; alpha-1/beta-2/gamma-2 (P18508 whole entry): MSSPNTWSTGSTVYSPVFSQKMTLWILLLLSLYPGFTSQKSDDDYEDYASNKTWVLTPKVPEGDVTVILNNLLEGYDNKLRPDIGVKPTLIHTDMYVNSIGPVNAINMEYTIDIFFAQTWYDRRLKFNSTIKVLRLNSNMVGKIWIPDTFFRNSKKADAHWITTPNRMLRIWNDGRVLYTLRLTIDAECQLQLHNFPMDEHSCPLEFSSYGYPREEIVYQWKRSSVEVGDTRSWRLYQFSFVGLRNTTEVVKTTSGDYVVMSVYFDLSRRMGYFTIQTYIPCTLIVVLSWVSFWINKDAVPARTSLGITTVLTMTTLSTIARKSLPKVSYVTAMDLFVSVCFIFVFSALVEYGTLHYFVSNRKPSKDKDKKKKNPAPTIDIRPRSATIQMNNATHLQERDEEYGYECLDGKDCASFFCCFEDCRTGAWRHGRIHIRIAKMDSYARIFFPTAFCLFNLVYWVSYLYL
Chain of GABA-A receptor; alpha-1/beta-2/gamma-2 (P62813 whole entry): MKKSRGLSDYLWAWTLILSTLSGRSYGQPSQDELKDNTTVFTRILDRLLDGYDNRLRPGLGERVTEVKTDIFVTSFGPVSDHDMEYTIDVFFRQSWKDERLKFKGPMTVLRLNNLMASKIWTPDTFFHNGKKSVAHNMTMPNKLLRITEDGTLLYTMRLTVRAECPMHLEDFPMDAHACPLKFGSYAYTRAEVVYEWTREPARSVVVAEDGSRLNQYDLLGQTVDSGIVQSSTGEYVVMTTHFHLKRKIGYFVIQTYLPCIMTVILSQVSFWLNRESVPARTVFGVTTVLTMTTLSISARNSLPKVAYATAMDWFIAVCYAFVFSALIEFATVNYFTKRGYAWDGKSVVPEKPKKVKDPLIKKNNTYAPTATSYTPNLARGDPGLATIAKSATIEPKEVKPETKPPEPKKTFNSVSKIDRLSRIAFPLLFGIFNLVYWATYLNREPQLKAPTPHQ
Chain of GABA-A receptor; alpha-1/beta-2/gamma-2 (P63138 whole entry): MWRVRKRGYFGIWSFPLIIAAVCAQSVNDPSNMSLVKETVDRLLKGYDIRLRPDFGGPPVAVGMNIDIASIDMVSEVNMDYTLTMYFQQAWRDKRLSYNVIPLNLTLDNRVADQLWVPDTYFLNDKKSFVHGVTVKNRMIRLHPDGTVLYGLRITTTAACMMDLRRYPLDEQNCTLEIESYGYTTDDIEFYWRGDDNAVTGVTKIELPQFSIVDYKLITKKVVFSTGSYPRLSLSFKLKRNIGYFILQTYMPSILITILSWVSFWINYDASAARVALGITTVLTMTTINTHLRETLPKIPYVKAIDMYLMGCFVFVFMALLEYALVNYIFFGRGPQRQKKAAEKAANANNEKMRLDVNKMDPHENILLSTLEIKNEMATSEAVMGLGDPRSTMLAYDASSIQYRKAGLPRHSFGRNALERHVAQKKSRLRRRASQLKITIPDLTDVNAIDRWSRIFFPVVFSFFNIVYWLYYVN
Format: cell-based
Method in brief: (§1)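 Membranes from HEK293 cells stably expressing rat GABA-A subtypes (37 °C, 5% CO2, DMEM/F-12 with 10% FBS). Cells harvested, homogenized in 10 mM potassium phosphate pH 7.4, centrifuged at 48 000g for 30 min at 4 °C, washed twice, resuspended in the same buffer plus 100 mM KCl. Incubated with 1-2 nM [3H]flumazenil for 1 h at 4 °C to equilibrium. Nonspecific binding defined with 10^-5 M diazepam.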
With `O=C(NCc1ccc[nH]1)C(=O)c1c[nH]c2ccc([N+](=O)[O-])cc12` the Ki was 0.0735 µM.
Work on `O=C(NCc1ccoc1)C(=O)c1c[nH]c2ccc([N+](=O)[O-])cc12` yielded a Ki of 0.0566 µM.
`O=C(NCc1cc[nH]c1)C(=O)c1c[nH]c2ccccc12` showed a Ki of 0.272 µM.
`O=C(NCc1ccc[nH]1)C(=O)c1c[nH]c2ccccc12` gave a Ki of 0.271 µM.
Work on `O=C(NCc1cc[nH]c1)C(=O)c1c[nH]c2ccc([N+](=O)[O-])cc12` yielded a Ki of 0.0092 µM.
`O=C(NCc1ccco1)C(=O)c1c[nH]c2ccc([N+](=O)[O-])cc12` was tested, and the Ki was 0.02 µM.

The molecules below were run against GABA A receptor alpha-2/beta-2/gamma-2 (Rattus norvegicus, UniProt P18508+P23576+P63138) (assay: Displacement of [3H]flumazenil from rat GABA-Aalpha2 receptor plus beta-2-gamma-2 in HEK293 cells).
Chain of GABA A receptor alpha-2/beta-2/gamma-2 (P18508 whole entry): as the sequence (P18508 whole entry) above
Chain of GABA A receptor alpha-2/beta-2/gamma-2 (P23576 whole entry): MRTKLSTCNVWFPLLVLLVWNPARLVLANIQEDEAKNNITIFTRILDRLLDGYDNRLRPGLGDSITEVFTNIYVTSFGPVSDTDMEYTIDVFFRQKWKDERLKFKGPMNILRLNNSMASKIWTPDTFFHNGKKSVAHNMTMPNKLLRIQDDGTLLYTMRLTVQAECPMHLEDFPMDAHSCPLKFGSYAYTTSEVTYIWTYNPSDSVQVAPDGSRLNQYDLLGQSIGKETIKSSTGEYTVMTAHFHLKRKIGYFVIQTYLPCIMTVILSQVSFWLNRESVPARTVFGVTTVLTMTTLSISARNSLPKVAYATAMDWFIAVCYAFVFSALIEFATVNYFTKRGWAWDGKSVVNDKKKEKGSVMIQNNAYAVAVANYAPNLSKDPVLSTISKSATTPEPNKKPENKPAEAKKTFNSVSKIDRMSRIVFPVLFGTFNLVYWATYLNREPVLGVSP
Chain of GABA A receptor alpha-2/beta-2/gamma-2 (P63138 whole entry): as the sequence (P63138 whole entry) above
Format: cell-based
Method in brief: as §1
With `O=C(NCc1ccc[nH]1)C(=O)c1c[nH]c2ccc([N+](=O)[O-])cc12` the Ki was 0.585 µM.
In the case of `O=C(NCc1ccoc1)C(=O)c1c[nH]c2ccc([N+](=O)[O-])cc12`, the Ki is reported as 0.236 µM.
Work on `O=C(NCc1cc[nH]c1)C(=O)c1c[nH]c2ccc([N+](=O)[O-])cc12` yielded a Ki of 0.154 µM.
`O=C(NCc1ccco1)C(=O)c1c[nH]c2ccc([N+](=O)[O-])cc12` showed a Ki of 0.155 µM.

What follows are molecules tested against GABA A receptor alpha-5/beta-3/gamma-2 (Rattus norvegicus, UniProt P18508+P19969+P63079) (assay: Displacement of [3H]flumazenil from rat GABA-Aalpha5 receptor plus beta-3-gamma-2 in HEK293 cells).
Chain of GABA A receptor alpha-5/beta-3/gamma-2 (P18508 whole entry): as the sequence (P18508 whole entry) above
Chain of GABA A receptor alpha-5/beta-3/gamma-2 (P19969 whole entry): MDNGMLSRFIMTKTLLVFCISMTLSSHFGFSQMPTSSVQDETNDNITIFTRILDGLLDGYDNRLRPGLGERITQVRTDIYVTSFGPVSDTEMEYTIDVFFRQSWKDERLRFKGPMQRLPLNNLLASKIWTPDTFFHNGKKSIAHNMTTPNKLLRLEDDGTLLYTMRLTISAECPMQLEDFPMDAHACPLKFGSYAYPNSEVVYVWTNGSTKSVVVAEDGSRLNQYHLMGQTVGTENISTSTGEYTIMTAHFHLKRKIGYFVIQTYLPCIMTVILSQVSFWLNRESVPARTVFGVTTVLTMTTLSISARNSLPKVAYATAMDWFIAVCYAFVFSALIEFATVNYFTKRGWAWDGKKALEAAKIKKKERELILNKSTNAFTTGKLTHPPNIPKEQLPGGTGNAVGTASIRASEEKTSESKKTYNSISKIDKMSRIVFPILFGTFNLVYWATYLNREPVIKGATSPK
Chain of GABA A receptor alpha-5/beta-3/gamma-2 (P63079 whole entry): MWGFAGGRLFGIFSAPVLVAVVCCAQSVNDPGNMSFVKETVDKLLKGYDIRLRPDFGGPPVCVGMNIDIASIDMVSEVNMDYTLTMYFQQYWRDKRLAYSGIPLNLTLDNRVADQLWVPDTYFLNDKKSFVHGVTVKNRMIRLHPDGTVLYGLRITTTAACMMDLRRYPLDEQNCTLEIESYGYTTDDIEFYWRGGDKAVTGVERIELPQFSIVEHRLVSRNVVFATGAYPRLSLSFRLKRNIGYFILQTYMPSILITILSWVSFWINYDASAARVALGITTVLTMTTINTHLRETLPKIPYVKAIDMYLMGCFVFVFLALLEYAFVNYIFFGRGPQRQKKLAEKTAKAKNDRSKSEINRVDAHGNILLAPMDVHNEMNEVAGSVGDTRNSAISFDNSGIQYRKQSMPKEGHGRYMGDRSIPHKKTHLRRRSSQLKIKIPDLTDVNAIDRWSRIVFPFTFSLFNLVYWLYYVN
Format: cell-based
Method in brief: as §1
Work on `O=C(NCc1cc[nH]c1)C(=O)c1c[nH]c2ccccc12` yielded a Ki of 0.681 µM.
`O=C(NCc1ccc[nH]1)C(=O)c1c[nH]c2ccccc12` showed a Ki of 1.5 µM.
`O=C(NCc1cc[nH]c1)C(=O)c1c[nH]c2ccc([N+](=O)[O-])cc12` showed a Ki of 1.6 µM.
